Laboratory results published in ChEMBL document CHEMBL4765448, “Multiple biological active 4-aminopyrazoles containing trifluoromethyl and their 4-nitroso-precursors: Synthesis and evaluation” (Eur J Med Chem, 2020).
Values after ≈ are worked out from the molar mass of the structure shown. Active and inactive are the calls of the source. The calls are words filed in the database; no cut-off is given here.

What was measured:
[1] = Antioxidant activity assessed as ABTS radical scavenging activity measured after 1 hr by UV-vis spectrophotometric method; assay type: functional
Outline: (§1)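 ABTS cation-radical decolorization was read spectrophotometrically as the fall in absorbance after 1 h. Trolox was the reference. TEAC was taken as the ratio of concentration-response slopes, test/Trolox, and IC50 was also derived. Data are mean ± SEM, n = 3.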

Erythrocyte [2] = assay: Antioxidant activity in human erythrocytes assessed as protection against AAPH-induced hemolysis at 50 uM preincubated for 20 mins followed by AAPH addition and measured after 2 hrs by spectrophotometric method relative to control; assay type: functional; details: time 140 min, 2.333 h
Outline: (§2)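 Erythrocyte hemolysis assay with AAPH as the free-radical initiator, testing 50 and 400 µM. Results are expressed as relative protection of membranes against oxidative damage, each the mean of two independent experiments.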

Erythrocyte [3] = assay: Antioxidant activity in human erythrocytes assessed as protection against AAPH-induced hemolysis at 400 uM preincubated for 20 mins followed by AAPH addition and measured after 2 hrs by spectrophotometric method relative to control; assay type: functional; details: time 140 min, 2.333 h; outline: as §2
[4] = Acute toxicity in mouse at 75 mg/kg, ip administered as single dose; assay type: organism-based; details: in vivo
Outline: (§3)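 Mice, single intraperitoneal dose, following OECD Guideline for testing of chemicals; three mice per dose level; doses tested 10–300 mg/kg. Read-out is the number of survivors out of 3, used to estimate the expected LD50 range.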

[5] = Acute toxicity in mouse at 10 mg/kg, ip administered as single dose; assay type: organism-based; details: in vivo; outline: as §3
[6] = Antioxidant activity assessed as trolox equivalent of ABTS radical scavenging activity measured after 1 hr by UV-vis spectrophotometric method; assay type: functional; outline: as §1
[7] = Antioxidant activity assessed as AAPH scavenging activity by measuring residual fluorescence at 10 uM measured at 1 min interval for 30 mins by ORAC fluorescein assay relative to control; assay type: functional
Outline: (§4)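 ORAC-FL assay with fluorescein as the probe and AAPH as the peroxyl radical generator. The loss of fluorescence over time was followed, and the result is given as % fluorescence restored at 10 and 50 µM. Each value is the mean of two independent experiments.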

[8] = Antioxidant activity assessed as AAPH scavenging activity by measuring residual fluorescence at 50 uM measured at 1 min interval for 30 mins by ORAC fluorescein assay relative to control; assay type: functional; outline: as §4
Rattus norvegicus [9] = assay: Antiinflammatory activity in rat model of carrageenan-induced paw edema assessed as inhibition of hind paw swelling at 15 mg/kg, ip measured after 1 hr relative to control; assay type: functional
Rattus norvegicus [10] = assay: Antiinflammatory activity in rat model of carrageenan-induced paw edema assessed as inhibition of hind paw swelling at 15 mg/kg, ip measured after 3 hrs relative to control; assay type: functional
Rattus norvegicus [11] = assay: Analgesic activity in rat assessed as prolongation of latency period at 15 mg/kg, ip measured after 1 hr by hot-plate test relative to control; assay type: functional
Outline: (§5)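 Hot-plate test in rats. Compounds were given by intraperitoneal injection. Latency was read at 1 h and, for some compounds, also at 2 h after dosing. Results are expressed as % prolongation of the latent period versus vehicle-treated control. Significance was given as p-values.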

Rattus norvegicus [12] = assay: Analgesic activity in rat assessed as prolongation of latency period at 15 mg/kg, ip measured after 2 hrs by hot-plate test relative to control; assay type: functional; outline: as §5
Rattus norvegicus [13] = assay: Antiinflammatory activity in rat model of carrageenan-induced paw edema assessed as inhibition of hind paw swelling at 15 mg/kg, ip measured after 5 hrs; assay type: functional, organism-based
[14] = Acute toxicity in mouse at 300 mg/kg, ip administered as single dose; assay type: organism-based; details: in vivo; outline: as §3
[15] = Acute toxicity in ip dosed mouse administered as single dose; assay type: organism-based; details: in vivo; outline: as §3
Neisseria gonorrhoeae = assay: Antibacterial activity against Neisseria gonorrhoeae; assay type: functional
Escherichia coli = assay: Antibacterial activity against Escherichia coli; assay type: functional
Klebsiella pneumoniae = assay: Antibacterial activity against Klebsiella pneumoniae; assay type: functional
Citrobacter braakii = assay: Antibacterial activity against Citrobacter braakii; assay type: functional
Proteus vulgaris = assay: Antibacterial activity against Proteus vulgaris; assay type: functional
Serratia marcescens = assay: Antibacterial activity against Serratia marcescens; assay type: functional
Shigella flexneri = assay: Antibacterial activity against Shigella flexneri; assay type: functional
Pseudomonas aeruginosa = assay: Antibacterial activity against Pseudomonas aeruginosa; assay type: functional
Streptococcus pyogenes = assay: Antibacterial activity against Streptococcus pyogenes; assay type: functional
Staphylococcus aureus [16] = assay: Antibacterial activity against Staphylococcus aureus; assay type: functional
Trichophyton rubrum = assay: Antifungal activity against Trichophyton rubrum; assay type: functional
Nannizzia gypsea = assay: Antifungal activity against Trichophyton gypseum; assay type: functional
Trichophyton tonsurans = assay: Antifungal activity against Trichophyton tonsurans; assay type: functional
Trichophyton violaceum = assay: Antifungal activity against Trichophyton violaceum; assay type: functional
[17] = test system: Trichophyton interdigitale; assay: Antifungal activity against Trichophyton mentagrophytes var. interdigitale; assay type: functional
Epidermophyton floccosum = assay: Antifungal activity against Epidermophyton floccosum; assay type: functional
Microsporum canis = assay: Antifungal activity against Microsporum canis; assay type: functional
Candida albicans = assay: Antifungal activity against Candida albicans; assay type: functional
[18] = Acute toxicity in mouse at 150 mg/kg, ip administered as single dose; assay type: organism-based; details: in vivo; outline: as §3
[19] = Drug metabolism assessed as nitric oxide release in presence of rat plasma by Griess reagent based assay; assay type: cell-free
[20] = Drug metabolism assessed as nitric oxide release in absence of rat plasma by Griess reagent based assay; assay type: cell-free
HeLa = assay: Cytotoxicity against human HeLa cells; assay type: functional, cell-based; details: for IC50: Homo sapiens, HeLa, read-out: IC50
NHDF = assay: Cytotoxicity against HDF cells; assay type: cell-based, Homo sapiens; details: Homo sapiens, NHDF; read-out: IC50
[21] = Selectivity index, ratio of IC50 for HDF cells to IC50 for human HeLa cells; assay type: toxicity; details: HDF cells versus HeLa cells, read-out: Ratio IC50
[22] = test system: Mycobacterium tuberculosis; assay: Antitubercular activity against Mycobacterium tuberculosis H37Rv; assay type: functional
Outline: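 Mycobacterium tuberculosis strain H37Rv; minimum inhibitory concentration (MIC) taken as the lowest level needed to inhibit bacterial growth; isoniazid and pyrazinamide served as reference drugs.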

Staphylococcus aureus [23] = assay: Antibacterial activity against methicillin resistant Staphylococcus aureus; assay type: functional

Structure (SMILES) | IC50 [1] [µM] | fold change (FC) (Erythrocyte [2]) | fold change (FC) (Erythrocyte [3]) | Activity [6] [equiv] | Activity [7] [%] | Activity [8] [%] | Activity (Rattus norvegicus [11]) [%] | Activity (Rattus norvegicus [13]) | MIC (Neisseria gonorrhoeae) [µg/mL] | MIC (Escherichia coli) [µg/mL] | MIC (Klebsiella pneumoniae) [µg/mL] | MIC (Citrobacter braakii) [µg/mL] | MIC (Proteus vulgaris) [µg/mL] | MIC (Serratia marcescens) [µg/mL] | MIC (Shigella flexneri) [µg/mL] | MIC (Pseudomonas aeruginosa) [µg/mL] | MIC (Streptococcus pyogenes) [µg/mL] | MIC (Staphylococcus aureus [16]) [µg/mL] | MIC (Trichophyton rubrum) [µg/mL] | MIC (Nannizzia gypsea) [µg/mL] | also measured
Nc1c(C(F)(F)F)n[nH]c1-c1cccs1 | 17.6 | 1.11 | 0.01 | – | – | – | – | – | – | – | – | – | – | – | – | – | – | – | – | – | Activity [4]: Toxic; Activity [5]: Non-Toxic
CS(=O)(=O)c1ccc(N2N=C(c3ccccc3)/C(=N\O)C2(O)C(F)(F)F)cc1 (stereo unspecified) | 169 | 1.03 | 1.14 | 0.16 | 30.6 | 49.1 | 53.7 | Active | – | – | – | – | – | – | – | – | – | – | – | – | inhibition (Rattus norvegicus [9]): inactive; inhibition (Rattus norvegicus [10]): inactive; Activity (Rattus norvegicus [12]): 44.3%; Activity [14]: Non-Toxic; LD50 [15]: > 300 mg/kg
Cl.Nc1c(C(F)(F)F)n[nH]c1-c1cccs1 | 13.3 | – | – | – | – | – | – | – | 62.5 | > 250 | > 250 | > 250 | > 250 | > 250 | > 250 | > 250 | > 250 | > 250 | 200 | > 200 | MIC (Trichophyton tonsurans): > 200 µg/mL; MIC (Trichophyton violaceum): > 200 µg/mL; MIC [17]: > 200 µg/mL; MIC (Epidermophyton floccosum): 200 µg/mL; MIC (Microsporum canis): 200 µg/mL; MIC (Candida albicans): > 200 µg/mL; Activity [18]: Toxic; Activity [4]: Toxic; Activity [5]: Non-Toxic
Cn1nc(C(F)(F)F)c(N=O)c1-c1ccccc1 | – | 1 | 1.02 | 0.01 | 3 | 16.1 | 80.2 | Active | 62.5 (≈ 245 µM) | > 500 | > 500 | > 500 | > 500 | > 500 | > 500 | > 500 | > 500 | > 500 | 12.5 (≈ 49 µM) | 25 (≈ 98 µM) | MIC (Trichophyton tonsurans): 3.12 µg/mL (≈ 12.2 µM); MIC (Trichophyton violaceum): 6.25 µg/mL (≈ 24.5 µM); MIC [17]: 12.5 µg/mL (≈ 49 µM); MIC (Epidermophyton floccosum): 0.38 µg/mL (≈ 1.49 µM); MIC (Microsporum canis): 100 µg/mL (≈ 392 µM); MIC (Candida albicans): inactive; Drug metabolism [19]: Metabolite detected; Drug metabolism [20]: Metabolite not detected; Activity (HeLa): Dose-dependent effect; IC50 (HeLa): 63.9 µM; IC50 (NHDF): 49.5 µM; selectivity ratio [21]: 0.77; inhibition (Rattus norvegicus [9]): inactive; inhibition (Rattus norvegicus [10]): inactive; Activity [18]: Non-Toxic
Cc1ccc(C2=NN(c3ccc(S(N)(=O)=O)cc3)C(O)(C(F)(F)F)/C2=N/O)cc1 (stereo unspecified) | 45.3 | 1.09 | 1.08 | 0.48 | 38.5 | 59.4 | 58.9 | Active | – | – | – | – | – | – | – | – | – | – | – | – | Activity (HeLa): Dose-dependent effect; IC50 (HeLa): 7.23 µM; IC50 (NHDF): 99.3 µM; selectivity ratio [21]: 13.7; inhibition (Rattus norvegicus [9]): inactive; inhibition (Rattus norvegicus [10]): inactive; Activity (Rattus norvegicus [12]): 96.55%; Activity [14]: Non-Toxic; LD50 [15]: > 300 mg/kg
Cn1nc(C(F)(F)F)c(N=O)c1-c1cccs1 | – | – | – | – | – | – | 29.8 | Active | 500 (≈ 1910 µM) | 500 (≈ 1910 µM) | > 500 | > 500 | > 500 | > 500 | > 500 | > 500 | > 500 | > 500 | 12.5 (≈ 47.9 µM) | 50 (≈ 191 µM) | MIC [22]: 12.5 µg/mL (≈ 47.9 µM); MIC (Trichophyton tonsurans): 50 µg/mL (≈ 191 µM); MIC [17]: 25 µg/mL (≈ 95.7 µM); MIC (Epidermophyton floccosum): 50 µg/mL (≈ 191 µM); MIC (Microsporum canis): 25 µg/mL (≈ 95.7 µM); MIC (Candida albicans): 25 µg/mL (≈ 95.7 µM); Drug metabolism [19]: Metabolite detected; Drug metabolism [20]: Metabolite not detected; Activity (Rattus norvegicus [12]): 43.8%
O=Nc1c(C(F)(F)F)n[nH]c1-c1cccs1 | – | 1.18 | 1.12 | 0.02 | -56.2 | -98.7 | – | Active | 62.5 (≈ 253 µM) | 250 (≈ 1010 µM) | 500 (≈ 2020 µM) | 250 (≈ 1010 µM) | 31.2 (≈ 126 µM) | 250 (≈ 1010 µM) | 500 (≈ 2020 µM) | > 500 | 7.8 (≈ 31.6 µM) | 15.6 (≈ 63.1 µM) | 12.5 (≈ 50.6 µM) | 50 (≈ 202 µM) | MIC [22]: 3.1 µg/mL (≈ 12.5 µM); MIC (Staphylococcus aureus [23]): 62.5 µg/mL (≈ 253 µM); MIC (Trichophyton tonsurans): 50 µg/mL (≈ 202 µM); MIC [17]: 50 µg/mL (≈ 202 µM); MIC (Epidermophyton floccosum): 50 µg/mL (≈ 202 µM); MIC (Microsporum canis): 25 µg/mL (≈ 101 µM); MIC (Candida albicans): 50 µg/mL (≈ 202 µM); Drug metabolism [20]: Metabolite not detected; Activity [4]: Toxic
